# Measured values published in PubChem BioAssay AID624204 (Sanford-Burnham Center for Chemical Genomics, 2012).
# In all, about 360,000 compounds went through this assay and about 770 (0.21%) were called active.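 Rule for the calls: active = inhibition at least 30% at 10 µM, raw YFP signal under a set limit, fluorescence ratio 0.5 to 1.5; inactive = the rest.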 Many of the other results were omitted from the sample, so actives are more common in it than they were.
# Target: Sentrin-specific protease 1 (Homo sapiens) (UniProt Q9P0U3)
# Sequence (Q9P0U3 419-644 limits assumed): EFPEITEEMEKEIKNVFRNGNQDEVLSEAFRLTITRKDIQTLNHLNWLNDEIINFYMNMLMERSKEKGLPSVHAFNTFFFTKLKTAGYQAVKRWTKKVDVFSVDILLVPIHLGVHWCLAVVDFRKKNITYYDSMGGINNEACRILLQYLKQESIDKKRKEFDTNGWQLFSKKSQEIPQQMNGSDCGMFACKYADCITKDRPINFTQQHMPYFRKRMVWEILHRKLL
# Test: human SENP1 catalytic domain inhibitors, primary screen, biochemical, FRET, uHTS (AID 624204);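 note: 0% = enzyme with DMSO and 100% = no enzyme wells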
# Settings: recombinant SENP1 catalytic domain, CyPet-SUMO1-YPet FRET cleavage; at 10 µM; stronger effect = higher value
# Method in brief: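 system = hSENP1 catalytic domain, recombinant | reagent = SFCypet-SUMO1-SFYpet substrate at 25 nM | doses = one dose per compound, 10 µM, 0.5% DMSO | incubation = enzyme reaction for 50 min at room temperature, dark | measured by = FRET, CFP and YFP emission | controls = no-enzyme low, enzyme-DMSO high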
row,SMILES,inhibition
1,O=C1N=c2ccccc2=C/C1=C\c1c(O)[nH]c(=S)[nH]c1=O,-11.3% (inactive)
2,CC(CC(C#N)(c1ccccc1)c1ccccc1)N1CCCCC1 (stereo not given),1.04% (inactive)
3,CCCOC(=O)C1C2c3ccccc3C(c3ccccc32)C1C(=O)O (stereo not given),-1.79% (inactive)
4,CCOCCc1c(O)[nH]c(=S)[nH]c1=O,-0.672% (inactive)
5,COc1ccccc1N=Nc1c(O)[nH]c(=S)[nH]c1=O,48.9% (active)
